The structures appear in SMILES notation. Activity calls are given as the source filed them. The rule behind the calls is not given here.

The subject of series [1] is NCI-H1703. Description: Antiproliferative activity against human NCI-H1703 cells after 48 hrs by MTT assay. The class given is functional, cell-based. The note with it: NCI-H1703, 48 h.
A short description of series [2]: Half life of the compound in GSH-containing buffer. The class given is physicochemical. An outline of the steps:
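Loss of the diazeniumdiolate chromophore followed by UV-visible spectrophotometry at 37 °C. Absorbance was tracked at each compound's λmax. kobs came from a first-order exponential fit and half-life was derived from it. Mean (SE).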

The nature of series [3]: Prodrug activation assessed as GSH-induced nitric oxide production per mol of the compound by chemiluminescence assay. The class given is physicochemical. An outline of the steps: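 Phosphate buffer, pH 7.4, containing 4 mM GSH at 37 °C was sparged with inert gas until the detector response was steady. The prodrug was then injected and NO release followed over time. The release curve was integrated to give mol NO per mol compound, reported as mean (SE).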

Series [4] relates to NCI-H1703. Description: Metabolic stability in human NCI-H1703 cells assessed as formation of arylated GSH at 5 uM after 5 mins by LC/MS analysis. Type of series: ADME, cell-based. Conditions: nci-h1703, 5 min. The method, boiled down:
(§1)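 H1703 cells plated in flasks and incubated overnight at 37 °C, then treated with 5 μM compound for 5, 30 or 60 min. Cells lysed by scraping in 10 mM HCl with freeze-thaw cycles, then deproteinized with 5-sulfosalicylic acid and centrifuged. Supernatant analyzed by LC/MS with positive APCI on a C18 column using a water/acetonitrile/0.1% formic acid gradient. Extracted ion chromatograms tracked parent and arylated GSH.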

Series [5] relates to NCI-H1703. Description: Metabolic stability in human NCI-H1703 cells assessed as formation of arylated GSH at 5 uM after 30 mins by LC/MS analysis. The class given is ADME, cell-based. The note with it: nci-h1703, 0.5 h. An outline of the steps:
as §1

Series [6] deals with NCI-H1703. The series can be described thus: Metabolic stability in human NCI-H1703 cells assessed as formation of arylated GSH at 5 uM after 60 mins by LC/MS analysis. The class given is ADME, cell-based. Conditions: nci-h1703, 1 h. An outline of the steps:
as §1

For series [7], the system named is NCI-H1703. Description: Antitumor activity against human NCI-H1703 cells xenografted in athymic NCr-nu/nu mouse at 20 umol/kg, ip 5 times a week for 4-weeks relative to control. The class given is functional, organism-based. The method, boiled down: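 H1703 cells implanted in the flank of 7-week-old female athymic NCr-nu/nu mice. Dosing started once tumors reached 2 × 2 × 2 mm3 (typically four weeks). Compound was given as Pluronic P123 micelles at 20 μmol/kg ip, five times a week for four weeks. Vehicle controls received 2.25% Pluronic P123 in PBS. Tumors measured by caliper and body weights tracked. Welch-corrected t-test.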

For series [8], the system named is H1703. Description: Induction of SAPK/JNK phosphorylation in human H1703 cells at 1 uM after 4 hrs by Western blotting analysis. Type of series: cell-based. An outline of the steps:
(§2)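 H1703 lung adenocarcinoma cells exposed to 1 μM compound for 4 h. Western blots probed for phospho-SAPK/JNK, phospho-c-jun, ATF3, PARP (full-length and 89-kDa cleaved fragment) and cleaved effector caspases 3 and 7.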

In series [9] the test system is H1703. Description: Induction of SAPK/JNK-mediated c-jun phosphorylation in human H1703 cells at 1 uM after 4 hrs by Western blotting analysis. The class given is cell-based. The method, boiled down: as §2
Series [10] in a line: Induction of SAPK/JNK-mediated ATF3 upregulation in human H1703 cells at 1 uM after 4 hrs by Western blotting analysis. Type of series: cell-based. An outline of the steps:
as §2

Series [11] has as its system NCI-H1703. The series can be described thus: Induction of apoptosis in human NCI-H1703 cells assessed as PARP cleavage at 1 uM after 4 hrs by Western blotting analysis. The class given is functional, cell-based. An outline of the steps:
as §2

Series [12] has as its system NCI-H1703. Description: Induction of apoptosis in human NCI-H1703 cells assessed as cleaved of caspase 3 level at 1 uM after 4 hrs by Western blotting analysis. The class given is functional, cell-based. An outline of the steps:
as §2

For series [13], the system named is NCI-H1703. Description: Induction of apoptosis in human NCI-H1703 cells assessed as cleaved of caspase 7 level at 1 uM after 4 hrs by Western blotting analysis. Type of series: functional, cell-based. An outline of the steps:
as §2

Regarding `CCOC(=O)N1CCCN(/[N+]([O-])=N/Oc2ccc(C#N)cc2[N+](=O)[O-])CC1`, in series [1], the IC50 was determined as 680 nM. Further, the t1/2 in series [2] is given as 42.6 min. Also, the NO yield in series [3] amounted to 1.96 mol/mol.

In series [1], `CCOC(=O)N1CCN(/[N+]([O-])=N/Oc2ccc([N+](=O)[O-])cc2[N+](=O)[O-])CC1` had an IC50 of 1080 nM. The NO yield in series [3] worked out at 1.96 mol/mol.

With `CCOC(=O)N1CCCN(/[N+]([O-])=N/Oc2ccc([N+](=O)[O-])cc2[N+](=O)[O-])CC1`, in [3], the NO yield came out at 2 mol/mol.

In turn, `CCOC(=O)N1CCN(/[N+]([O-])=N/Oc2ccc([N+](=O)[O-])cc2C#N)CC1` showed an IC50 in series [1] of 550 nM. The compound also registered a t1/2 in series [2] of 33.6 min. The NO yield in series [3] amounted to 2.04 mol/mol. For the same compound, the figures for the Stability result in [4], in series [5] and in [6] were “Stable”, “Stable” and “Unstable”, respectively. Moreover, the outcome in series [7], in series [8], in series [9], in series [10], in series [11] and in series [12] was Active. The result in [13] was Active.

`CCOC(=O)N1CCN(/[N+]([O-])=N/Oc2ccc(C#N)cc2C#N)CC1` displayed an IC50 in series [1] above 20000 nM. Moreover, the t1/2 in [2] amounted to 918 min.

On to `CCOC(=O)N1CCCN(/[N+]([O-])=N/Oc2ccc([N+](=O)[O-])cc2C#N)CC1`, for which, in [1], the IC50 stood at 2620 nM. Also, in series [2], the t1/2 stood at 66 min. Besides, the NO yield in series [3] amounted to 2.01 mol/mol.

For `CCOC(=O)N1CCN(/[N+]([O-])=N/Oc2ccc(C#N)cc2[N+](=O)[O-])CC1`, inhibition in series [1] was half-maximal at 730 nM (IC50). In series [2], the t1/2 amounted to 22.1 min. Further, the NO yield in series [3] was found to be 2.02 mol/mol.
